Experimental data as given in ChEMBL document CHEMBL5724801, “EUbOPEN Chemogenomics Library - Multiplex” (2024).
“And” between values parts separate entries of the source, which are not always exact repeats. Equal values may be shown once.

Experiments:
Assay type in all cases: toxicity, cell-based
[1] = test system: Fibroblast; experiment: Multiplex assay against human fibroblast
In short: (§1)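 Live cells carried four stains from seeding: Hoechst33342, BioTracker Green Microtubule Cytoskeleton Dye, MitoTracker Red and Annexin V Alexa Fluor 680. They were imaged on a CQ1 microscope at 37°C and 5% CO2 after compound addition. Using CellPathfinder machine-learning gating, cells were split into Hoechst high-intensity objects or normal cells, normal cells into healthy, pyknosed or fragmented nuclei, and pyknosed cells into mitotic or apoptotic; tubulin, mitochondrial-mass and membrane-permeability phenotypes are per cents of healthy-nucleus cells.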

[2] = test system: HEK-293T; experiment: Multiplex assay against HEK293T; conditions: human; in short: as §1
[3] = test system: U2OS; experiment: Multiplex assay against U2OS; conditions: human; in short: as §1
[4] = 12 h, 1 µM, compound concentration 1 uM
[5] = 12 h, 10 µM, compound concentration 10 uM
[6] = 24 h, 1 µM, compound concentration 1 uM
[7] = 24 h, 10 µM, compound concentration 10 uM
[8] = 48 h, 1 µM, compound concentration 1 uM
[9] = 48 h, 10 µM, compound concentration 10 uM

CC(=O)NCCc1c(Cc2ccccc2)[nH]c2ccccc12 [LUZINDOLE]
Population Apoptotic (%) [1, 4]: 41% and 40% | Population Fragmented Nuclei (%) [1, 4]: 15% and 25% | Population Healthy Nuclei (%) [1, 4]: 65% and 39% | Population Hoechst High Intensity Objects (%) [1, 4]: 1% and 4% | Population Membrane Permeable-Phenotype (%) [1, 4]: 2% and 9% | Population Mitochondria Different-Phenotype (%) [1, 4]: 7% and 11% | Population Mitotic Cells (%) [1, 4]: 58% and 59% | Population Normal (%) [1, 4]: 98% and 95% | Population Pyknosed Nuclei (%) [1, 4]: 18% and 34% | Population Tubulin-Different-Phenotype (%) [1, 4]: 30% and 50% | Total Cell Count [1, 4]: 129 and 134 | Population Apoptotic (%) [1, 5]: 19% and 21% | Population Fragmented Nuclei (%) [1, 5]: 15% and 26% | Population Healthy Nuclei (%) [1, 5]: 69% and 59% | Population Hoechst High Intensity Objects (%) [1, 5]: 2% | Population Mitochondria Different-Phenotype (%) [1, 5]: 7% and 4% | Population Mitotic Cells (%) [1, 5]: 80% and 78% | Population Normal (%) [1, 5]: 97% | Population Pyknosed Nuclei (%) [1, 5]: 15% and 13% | Population Tubulin-Different-Phenotype (%) [1, 5]: 42% and 32% | Total Cell Count [1, 5]: 140 and 105 | Population Apoptotic (%) [1, 6]: 54% and 45% | Population Fragmented Nuclei (%) [1, 6]: 21% and 25% | Population Healthy Nuclei (%) [1, 6]: 61% and 47% | Population Hoechst High Intensity Objects (%) [1, 6]: 0% and 5% | Population Membrane Permeable-Phenotype (%) [1, 6]: 0% and 8% | Population Mitochondria Different-Phenotype (%) [1, 6]: 3% and 8% | Population Mitotic Cells (%) [1, 6]: 45% and 54% | Population Normal (%) [1, 6]: 99% and 94% | Population Pyknosed Nuclei (%) [1, 6]: 16% and 26% | Total Cell Count [1, 6]: 134 and 137 | Population Apoptotic (%) [1, 7]: 47% and 23% | Population Fragmented Nuclei (%) [1, 7]: 15% and 27% | Population Healthy Nuclei (%) [1, 7]: 67% and 59% | Population Hoechst High Intensity Objects (%) [1, 7]: 2% and 3% | Population Membrane Permeable-Phenotype (%) [1, 7]: 1% and 5% | Population Mitochondria Different-Phenotype (%) [1, 7]: 5% and 3% | Population Mitotic Cells (%) [1, 7]: 52% and 76% | Population Normal (%) [1, 7]: 97% and 96% | Population Pyknosed Nuclei (%) [1, 7]: 17% and 12% | Population Tubulin-Different-Phenotype (%) [1, 7]: 29% and 33% | Total Cell Count [1, 7]: 138 and 105 | Population Apoptotic (%) [1, 8]: 75% and 39% | Population Fragmented Nuclei (%) [1, 8]: 15% and 27% | Population Healthy Nuclei (%) [1, 8]: 72% and 55% | Population Hoechst High Intensity Objects (%) [1, 8]: 5% and 8% | Population Membrane Permeable-Phenotype (%) [1, 8]: 2% and 9% | Population Mitochondria Different-Phenotype (%) [1, 8]: 3% and 5% | Population Mitotic Cells (%) [1, 8]: 25% and 60% | Population Normal (%) [1, 8]: 94% and 91% | Population Pyknosed Nuclei (%) [1, 8]: 12% and 16% | Population Tubulin-Different-Phenotype (%) [1, 8]: 24% and 46% | Total Cell Count [1, 8]: 134 and 149 | Population Apoptotic (%) [1, 9]: 80% and 54% | Population Fragmented Nuclei (%) [1, 9]: 19% and 34% | Population Healthy Nuclei (%) [1, 9]: 70% and 54% | Population Hoechst High Intensity Objects (%) [1, 9]: 3% and 4% | Population Membrane Permeable-Phenotype (%) [1, 9]: 0% and 3% | Population Mitochondria Different-Phenotype (%) [1, 9]: 3% | Population Mitotic Cells (%) [1, 9]: 20% and 45% | Population Normal (%) [1, 9]: 96% and 95% | Population Pyknosed Nuclei (%) [1, 9]: 10% | Population Tubulin-Different-Phenotype (%) [1, 9]: 34% and 50% | Total Cell Count [1, 9]: 147 and 111 | Population Apoptotic (%) [2, 4]: 38% and 43% | Population Fragmented Nuclei (%) [2, 4]: 7% and 5% | Population Healthy Nuclei (%) [2, 4]: 79% and 80% | Population Hoechst High Intensity Objects (%) [2, 4]: 11% and 8% | Population Membrane Permeable-Phenotype (%) [2, 4]: 0% | Population Mitochondria Different-Phenotype (%) [2, 4]: 54% and 68% | Population Mitotic Cells (%) [2, 4]: 61% and 56% | Population Normal (%) [2, 4]: 88% and 91% | Population Pyknosed Nuclei (%) [2, 4]: 12% and 13% | Population Tubulin-Different-Phenotype (%) [2, 4]: 39% and 27% | Total Cell Count [2, 4]: 412 and 304 | Population Apoptotic (%) [2, 5]: 37% and 53% | Population Fragmented Nuclei (%) [2, 5]: 8% and 5% | Population Healthy Nuclei (%) [2, 5]: 77% and 80% | Population Hoechst High Intensity Objects (%) [2, 5]: 10% and 9% | Population Membrane Permeable-Phenotype (%) [2, 5]: 0% | Population Mitochondria Different-Phenotype (%) [2, 5]: 61% and 72% | Population Mitotic Cells (%) [2, 5]: 62% and 46% | Population Normal (%) [2, 5]: 89% and 90% | Population Pyknosed Nuclei (%) [2, 5]: 14% | Population Tubulin-Different-Phenotype (%) [2, 5]: 45% and 35% | Total Cell Count [2, 5]: 379 and 315 | Population Apoptotic (%) [2, 6]: 20% and 40% | Population Fragmented Nuclei (%) [2, 6]: 12% and 7% | Population Healthy Nuclei (%) [2, 6]: 75% and 82% | Population Hoechst High Intensity Objects (%) [2, 6]: 7% and 8% | Population Membrane Permeable-Phenotype (%) [2, 6]: 0% | Population Mitochondria Different-Phenotype (%) [2, 6]: 33% and 45% | Population Mitotic Cells (%) [2, 6]: 80% and 60% | Population Normal (%) [2, 6]: 92% and 91% | Population Pyknosed Nuclei (%) [2, 6]: 11% and 10% | Population Tubulin-Different-Phenotype (%) [2, 6]: 26% and 18% | Total Cell Count [2, 6]: 546 and 379 | Population Apoptotic (%) [2, 7]: 40% and 28% | Population Fragmented Nuclei (%) [2, 7]: 9% and 11% | Population Healthy Nuclei (%) [2, 7]: 81% and 77% | Population Hoechst High Intensity Objects (%) [2, 7]: 10% and 11% | Population Membrane Permeable-Phenotype (%) [2, 7]: 1% and 0% | Population Mitochondria Different-Phenotype (%) [2, 7]: 40% and 58% | Population Mitotic Cells (%) [2, 7]: 60% and 71% | Population Normal (%) [2, 7]: 89% and 88% | Population Pyknosed Nuclei (%) [2, 7]: 8% and 11% | Population Tubulin-Different-Phenotype (%) [2, 7]: 32% and 24% | Total Cell Count [2, 7]: 502 and 388 | Population Apoptotic (%) [2, 8]: 24% and 46% | Population Fragmented Nuclei (%) [2, 8]: 16% and 12% | Population Healthy Nuclei (%) [2, 8]: 78% and 82% | Population Hoechst High Intensity Objects (%) [2, 8]: 3% and 6% | Population Membrane Permeable-Phenotype (%) [2, 8]: 1% and 0% | Population Mitochondria Different-Phenotype (%) [2, 8]: 16% and 23% | Population Mitotic Cells (%) [2, 8]: 75% and 53% | Population Normal (%) [2, 8]: 96% and 93% | Population Pyknosed Nuclei (%) [2, 8]: 5% | Population Tubulin-Different-Phenotype (%) [2, 8]: 12% and 13% | Total Cell Count [2, 8]: 965 and 522 | Population Apoptotic (%) [2, 9]: 27% and 36% | Population Fragmented Nuclei (%) [2, 9]: 13% and 11% | Population Healthy Nuclei (%) [2, 9]: 79% and 82% | Population Hoechst High Intensity Objects (%) [2, 9]: 9% and 6% | Population Membrane Permeable-Phenotype (%) [2, 9]: 0% | Population Mitochondria Different-Phenotype (%) [2, 9]: 27% and 32% | Population Mitotic Cells (%) [2, 9]: 72% and 63% | Population Normal (%) [2, 9]: 90% and 93% | Population Pyknosed Nuclei (%) [2, 9]: 7% and 5% | Population Tubulin-Different-Phenotype (%) [2, 9]: 17% and 19% | Total Cell Count [2, 9]: 742 and 573 | Population Apoptotic (%) [3, 4]: 72% and 100% | Population Fragmented Nuclei (%) [3, 4]: 25% and 19% | Population Healthy Nuclei (%) [3, 4]: 65% and 77% | Population Hoechst High Intensity Objects (%) [3, 4]: 3% and 2% | Population Membrane Permeable-Phenotype (%) [3, 4]: 3% and 6% | Population Mitochondria Different-Phenotype (%) [3, 4]: 4% and 2% | Population Normal (%) [3, 4]: 96% and 97% | Population Pyknosed Nuclei (%) [3, 4]: 9% and 3% | Population Tubulin-Different-Phenotype (%) [3, 4]: 1% and 2% | Total Cell Count [3, 4]: 233 and 134 | Population Apoptotic (%) [3, 5]: 81% and 76% | Population Fragmented Nuclei (%) [3, 5]: 26% and 13% | Population Healthy Nuclei (%) [3, 5]: 65% and 78% | Population Hoechst High Intensity Objects (%) [3, 5]: 2% and 1% | Population Membrane Permeable-Phenotype (%) [3, 5]: 8% and 5% | Population Mitochondria Different-Phenotype (%) [3, 5]: 3% and 2% | Population Mitotic Cells (%) [3, 5]: 18% and 23% | Population Normal (%) [3, 5]: 97% and 98% | Population Pyknosed Nuclei (%) [3, 5]: 7% | Population Tubulin-Different-Phenotype (%) [3, 5]: 4% and 3% | Total Cell Count [3, 5]: 291 and 179 | Population Apoptotic (%) [3, 6]: 90% and 88% | Population Fragmented Nuclei (%) [3, 6]: 19% and 18% | Population Healthy Nuclei (%) [3, 6]: 68% and 70% | Population Hoechst High Intensity Objects (%) [3, 6]: 4% and 0% | Population Membrane Permeable-Phenotype (%) [3, 6]: 2% and 5% | Population Mitochondria Different-Phenotype (%) [3, 6]: 3% and 1% | Population Mitotic Cells (%) [3, 6]: 10% and 11% | Population Normal (%) [3, 6]: 95% and 99% | Population Pyknosed Nuclei (%) [3, 6]: 12% and 10% | Population Tubulin-Different-Phenotype (%) [3, 6]: 3% and 4% | Total Cell Count [3, 6]: 260 and 156 | Population Apoptotic (%) [3, 7]: 88% and 85% | Population Fragmented Nuclei (%) [3, 7]: 25% and 11% | Population Healthy Nuclei (%) [3, 7]: 66% and 80% | Population Hoechst High Intensity Objects (%) [3, 7]: 2% and 0% | Population Membrane Permeable-Phenotype (%) [3, 7]: 6% | Population Mitochondria Different-Phenotype (%) [3, 7]: 3% and 1% | Population Mitotic Cells (%) [3, 7]: 12% and 15% | Population Normal (%) [3, 7]: 97% and 99% | Population Pyknosed Nuclei (%) [3, 7]: 7% and 8% | Population Tubulin-Different-Phenotype (%) [3, 7]: 4% and 3% | Total Cell Count [3, 7]: 342 and 236 | Population Apoptotic (%) [3, 8]: 91% and 80% | Population Fragmented Nuclei (%) [3, 8]: 16% and 11% | Population Healthy Nuclei (%) [3, 8]: 74% and 77% | Population Hoechst High Intensity Objects (%) [3, 8]: 2% and 1% | Population Membrane Permeable-Phenotype (%) [3, 8]: 3% and 8% | Population Mitochondria Different-Phenotype (%) [3, 8]: 2% and 1% | Population Mitotic Cells (%) [3, 8]: 8% and 20% | Population Normal (%) [3, 8]: 97% and 98% | Population Pyknosed Nuclei (%) [3, 8]: 9% and 11% | Population Tubulin-Different-Phenotype (%) [3, 8]: 2% and 4% | Total Cell Count [3, 8]: 395 and 217 | Population Apoptotic (%) [3, 9]: 89% and 100% | Population Fragmented Nuclei (%) [3, 9]: 21% and 11% | Population Healthy Nuclei (%) [3, 9]: 69% and 82% | Population Hoechst High Intensity Objects (%) [3, 9]: 2% and 1% | Population Membrane Permeable-Phenotype (%) [3, 9]: 6% and 5% | Population Mitochondria Different-Phenotype (%) [3, 9]: 3% and 2% | Population Mitotic Cells (%) [3, 9]: 10% and 0% | Population Normal (%) [3, 9]: 97% and 98% | Population Pyknosed Nuclei (%) [3, 9]: 8% and 5% | Population Tubulin-Different-Phenotype (%) [3, 9]: 3% | Total Cell Count [3, 9]: 446 and 354
